Data on eleven compounds can be found in ChEMBL document CHEMBL1121751, “Inhibition of thymidylate synthetase by 5-alkynyl-2'-deoxyuridylates” (J Med Chem, 1981).

The target of one data set is T1, Thymidylate synthase (Lactobacillus casei, UniProt P00469).
T1 sequence (P00469 whole entry): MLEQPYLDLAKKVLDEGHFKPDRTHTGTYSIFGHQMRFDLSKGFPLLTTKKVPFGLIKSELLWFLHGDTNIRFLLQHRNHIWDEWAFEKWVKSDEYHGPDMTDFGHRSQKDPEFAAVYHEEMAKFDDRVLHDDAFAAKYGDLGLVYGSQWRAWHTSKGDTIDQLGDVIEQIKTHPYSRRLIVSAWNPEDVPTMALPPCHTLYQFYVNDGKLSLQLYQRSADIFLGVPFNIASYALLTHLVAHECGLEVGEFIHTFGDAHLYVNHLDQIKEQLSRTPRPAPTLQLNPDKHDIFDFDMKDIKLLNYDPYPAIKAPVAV
Briefly: The compound was evaluated for the inhibition of dTMP synthetase from Lactobacillus casei. On the set-up: species or system Lacticaseibacillus casei. An outline of the steps: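 dTMP synthetase came from a methotrexate-resistant strain of Lactobacillus casei and was purified. Activity was measured by a reported procedure in standard assay buffer. For time-dependent inactivation, enzyme was preincubated with nucleotide, with or without 0.1 mM CH₂-H₄folate, for up to 2 h. Aliquots were then diluted 10-fold into buffer containing 0.84 mM dUMP and 0.1 mM CH₂-H₄folate, and initial velocity was recorded.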

Data set [1] in a line: Compound was tested for cytotoxicity towards (Wild-type and TK-) S49 cells at 0.1 mM; Not cytotoxic. As to conditions: mouse, s49, 100 µM. It counts as cell-based.
The species entered for another data set is Mus musculus. Briefly: Effect on mutant line lacking dThd kinase (S49/TK at 0.1 mM; No effect. It counts as functional.
Data set [2] is described as follows: Compound was tested for cytotoxicity against Wild-type S49 cells. In kind it is functional, cell-based. As to conditions: Mus musculus.
A short description of data set [3]: Effective concentration to inhibit the growth of Wild-type S49 cells. As to conditions: Mus musculus. It counts as functional, cell-based. An outline of the steps:
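Growth-inhibition assay run by a previously reported procedure on wild-type S49 cells, with a thymidine kinase-deficient S49/TK⁻ line tested alongside. The 5-alkynyl-2'-deoxyuridine nucleosides were tested up to 0.1 mM. EC₅₀ is the concentration giving half-maximal growth inhibition.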

The source made the active and inactive calls. The calls are words filed in the database; no cut-off is given here.

As for `O=c1[nH]c(=O)n([C@H]2C[C@H](O)[C@@H](COP(=O)(O)O)O2)cc1C#Cc1ccccc1`, affinity on Thymidylate synthase was put at a Ki of 2 µM.

Turning to `CCCCC#Cc1cn([C@H]2C[C@H](O)[C@@H](CO)O2)c(=O)[nH]c1=O`, the Cytotoxicity result in data set [1] is listed as “Non-toxic”.

At Thymidylate synthase, `O=c1[nH]c(=O)n([C@H]2C[C@H](O)[C@@H](COP(=O)(O)O)O2)cc1C#CCO` returned a Ki of 3 µM.

Consider `O=c1[nH]c(=O)n([C@H]2C[C@H](O)[C@@H](CO)O2)cc1C#CCCO`, for which the Effect result in the data set listed under Mus musculus is “inactive”. In addition, the EC50 in data set [2] worked out at 70 µM.

Regarding `C#Cc1cn([C@H]2C[C@H](O)[C@@H](COP(=O)(O)O)O2)c(=O)[nH]c1=O`, the affinity at Thymidylate synthase, expressed as Ki, was 0.1 µM.

Compound `C#Cc1cn([C@H]2C[C@H](O)[C@@H](CO)O2)c(=O)[nH]c1=O` had an EC50 in data set [3] of 0.12 µM. For the same compound, the Effect entry in the data set filed under Mus musculus is “inactive”.

For `O=c1[nH]c(=O)n([C@H]2C[C@H](O)[C@@H](COP(=O)(O)O)O2)cc1Cl`, the Ki at Thymidylate synthase stood at 0.2 µM.

`O=c1[nH]c(=O)n([C@H]2C[C@H](O)[C@@H](CO)O2)cc1C#CCO`: the Cytotoxicity entry in data set [1] is reported as “Non-toxic”.

Consider `O=c1[nH]c(=O)n([C@H]2C[C@H](O)[C@@H](CO)O2)cc1C#Cc1ccccc1`, for which the Cytotoxicity entry in data set [1] is “Non-toxic”.

On to `CCCCC#Cc1cn([C@H]2C[C@H](O)[C@@H](COP(=O)(O)O)O2)c(=O)[nH]c1=O`, for which the Ki at Thymidylate synthase is 2.6 µM.

`O=c1[nH]c(=O)n([C@H]2C[C@H](O)[C@@H](COP(=O)(O)O)O2)cc1C#CCCO` registered a Ki on Thymidylate synthase of 1.9 µM.
